# Key:
# [1] = biological target: Tyrosine-protein kinase Lck (Homo sapiens, UniProt P06239); assay: Inhibition of Lck
# [2] = biological target: Vascular endothelial growth factor receptor 2 (Homo sapiens, UniProt P35968); assay: Inhibition of KDR by HTRF assay
# Method in brief: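 KDR read by homogeneous time-resolved fluorescence with a biotinylated gastrin substrate. IC50 is the mean of two or more separate determinations, each in duplicate.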
# HUVEC [3] = assay: Inhibition of FGF-induced proliferation of HUVEC cells; type: functional, cell-based; settings: Homo sapiens
# Method in brief: (§1)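 Human umbilical vein endothelial cell proliferation driven by VEGF or by FGF; IC50 is the mean of two or more separate determinations, each in duplicate.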
# [4] = biological target: Hepatocyte growth factor receptor (Homo sapiens, UniProt P08581); assay: Inhibition of c-Met
# HUVEC [5] = assay: Inhibition of VEGF-induced proliferation of HUVEC cells; type: functional, cell-based; settings: Homo sapiens; method in brief: as §1
# Angiopoietin-1 receptor = Angiopoietin-1 receptor (Homo sapiens, UniProt Q02763); assay: Inhibition of Tie2
# [6] = Solubility in 0.01 N HCl; type: physicochemical; settings: 0.01 N HCl; read-out: Solubility
# Method in brief: (§2)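 Equilibrium solubility measured in 0.01 N HCl, PBS (pH 7), and simulated intestinal fluid.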
# [7] = Solubility in simulated intestinal fluid; type: physicochemical; settings: simulated intestinal fluid; read-out: Solubility; method in brief: as §2
# [8] = Solubility in PBS at pH 7; type: physicochemical; method in brief: as §2
# [9] = Metabolic stability in human liver microsomes; type: ADME, Microsome; settings: read-out: Stability
# Method in brief: (§3)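 In vitro stability on incubation with human or rat liver microsomal preparations.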
# [10] = Metabolic stability in rat liver microsomes; type: ADME, Microsome; settings: read-out: Stability; method in brief: as §3
# [11] = Half life in Sprague-Dawley rat at 0.5 mg/kg, iv; type: ADME, organism-based; parameters: dose 0.5 mg/kg, route intravenous; settings: in vivo
# Method in brief: (§4)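 Male Sprague Dawley rats; single dose, 0.5 mg/kg iv or 2 mg/kg po; mean pharmacokinetic parameters reported.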
# [12] = Volume of distribution at steady state in Sprague-Dawley rat at 0.5 mg/kg, iv; type: ADME, organism-based; parameters: dose 0.5 mg/kg, route intravenous; settings: in vivo, read-out: Vdss; method in brief: as §4
# [13] = Clearance in Sprague-Dawley rat at 0.5 mg/kg, iv; type: ADME, organism-based; parameters: dose 0.5 mg/kg, route intravenous; settings: in vivo; method in brief: as §4
# [14] = Cmax in Sprague-Dawley rat at 2 mg/kg, po; type: ADME, organism-based; parameters: dose 2 mg/kg, route oral; settings: in vivo; method in brief: as §4
# [15] = AUC (0 to infinity) in Sprague-Dawley rat at 2 mg/kg, po; type: ADME, organism-based; parameters: time infinity, dose 2 mg/kg, route oral; settings: plasma; method in brief: as §4
# [16] = Tmax in Sprague-Dawley rat at 2 mg/kg, po; type: ADME, organism-based; parameters: dose 2 mg/kg, route oral; settings: in vivo; method in brief: as §4
# [17] = Oral bioavailability in Sprague-Dawley rat at 2 mg/kg, po; type: ADME, organism-based; settings: in vivo; method in brief: as §4
# Vascular endothelial growth factor receptor 2, sequence (P35968 whole entry): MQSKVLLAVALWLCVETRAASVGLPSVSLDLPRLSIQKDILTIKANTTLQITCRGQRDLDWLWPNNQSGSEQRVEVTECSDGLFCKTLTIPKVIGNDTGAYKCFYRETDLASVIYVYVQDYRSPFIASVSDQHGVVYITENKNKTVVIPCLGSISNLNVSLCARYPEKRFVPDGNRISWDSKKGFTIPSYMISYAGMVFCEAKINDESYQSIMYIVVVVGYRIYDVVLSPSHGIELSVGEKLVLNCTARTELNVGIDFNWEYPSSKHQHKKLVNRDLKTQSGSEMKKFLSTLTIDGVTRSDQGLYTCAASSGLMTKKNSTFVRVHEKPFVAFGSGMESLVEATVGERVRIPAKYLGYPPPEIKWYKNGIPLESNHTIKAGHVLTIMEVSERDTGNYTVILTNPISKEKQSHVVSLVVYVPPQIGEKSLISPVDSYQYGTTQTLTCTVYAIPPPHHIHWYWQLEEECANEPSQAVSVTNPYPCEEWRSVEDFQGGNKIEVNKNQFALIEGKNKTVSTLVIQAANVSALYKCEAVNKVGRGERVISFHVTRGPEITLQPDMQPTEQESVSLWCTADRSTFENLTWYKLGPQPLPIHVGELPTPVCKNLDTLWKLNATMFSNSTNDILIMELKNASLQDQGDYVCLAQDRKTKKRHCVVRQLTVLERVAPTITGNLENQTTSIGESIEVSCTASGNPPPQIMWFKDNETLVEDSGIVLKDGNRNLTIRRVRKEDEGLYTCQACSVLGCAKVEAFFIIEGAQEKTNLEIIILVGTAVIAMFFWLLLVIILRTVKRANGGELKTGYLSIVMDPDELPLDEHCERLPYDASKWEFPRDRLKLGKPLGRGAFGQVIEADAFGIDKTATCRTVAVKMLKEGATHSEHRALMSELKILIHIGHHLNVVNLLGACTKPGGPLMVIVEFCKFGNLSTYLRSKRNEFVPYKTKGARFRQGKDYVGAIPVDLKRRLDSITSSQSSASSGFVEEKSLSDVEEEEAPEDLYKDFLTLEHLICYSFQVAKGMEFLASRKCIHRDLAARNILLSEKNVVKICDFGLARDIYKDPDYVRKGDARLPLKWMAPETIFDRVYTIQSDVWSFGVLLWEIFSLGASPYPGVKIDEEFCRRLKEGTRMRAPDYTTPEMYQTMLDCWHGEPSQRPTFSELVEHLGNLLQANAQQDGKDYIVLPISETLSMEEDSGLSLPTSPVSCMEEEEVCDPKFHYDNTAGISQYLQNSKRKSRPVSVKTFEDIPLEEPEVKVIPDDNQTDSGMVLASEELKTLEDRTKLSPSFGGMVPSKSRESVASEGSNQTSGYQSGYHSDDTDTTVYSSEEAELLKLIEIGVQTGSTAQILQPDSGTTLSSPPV
# Angiopoietin-1 receptor, sequence (Q02763 whole entry): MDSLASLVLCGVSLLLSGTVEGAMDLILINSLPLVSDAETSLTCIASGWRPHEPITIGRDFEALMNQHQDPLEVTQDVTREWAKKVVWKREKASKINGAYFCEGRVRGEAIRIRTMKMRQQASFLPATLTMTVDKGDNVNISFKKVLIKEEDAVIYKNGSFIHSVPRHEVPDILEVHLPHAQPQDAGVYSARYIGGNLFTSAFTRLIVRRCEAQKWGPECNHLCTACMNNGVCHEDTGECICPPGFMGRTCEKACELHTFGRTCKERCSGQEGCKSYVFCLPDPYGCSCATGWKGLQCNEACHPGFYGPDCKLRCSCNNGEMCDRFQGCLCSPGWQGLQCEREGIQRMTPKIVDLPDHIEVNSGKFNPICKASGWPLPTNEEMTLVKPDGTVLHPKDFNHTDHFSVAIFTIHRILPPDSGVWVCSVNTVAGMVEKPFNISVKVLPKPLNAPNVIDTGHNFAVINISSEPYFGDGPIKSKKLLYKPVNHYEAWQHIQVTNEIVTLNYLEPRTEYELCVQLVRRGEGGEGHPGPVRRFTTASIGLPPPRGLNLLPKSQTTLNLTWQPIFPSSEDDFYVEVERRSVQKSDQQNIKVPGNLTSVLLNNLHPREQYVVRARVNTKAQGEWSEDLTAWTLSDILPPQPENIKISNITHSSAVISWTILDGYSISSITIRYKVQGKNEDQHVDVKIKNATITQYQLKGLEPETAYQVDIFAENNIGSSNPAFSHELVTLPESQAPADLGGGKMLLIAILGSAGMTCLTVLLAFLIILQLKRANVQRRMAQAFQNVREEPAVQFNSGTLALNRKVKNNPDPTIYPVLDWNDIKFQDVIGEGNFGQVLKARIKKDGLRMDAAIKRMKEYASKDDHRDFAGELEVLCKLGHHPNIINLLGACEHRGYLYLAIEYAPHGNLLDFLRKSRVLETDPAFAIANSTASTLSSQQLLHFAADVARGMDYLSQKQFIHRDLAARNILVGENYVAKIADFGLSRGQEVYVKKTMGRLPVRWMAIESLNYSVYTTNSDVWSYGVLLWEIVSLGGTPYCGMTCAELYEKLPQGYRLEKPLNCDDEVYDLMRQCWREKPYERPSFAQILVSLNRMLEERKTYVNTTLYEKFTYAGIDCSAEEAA
# Hepatocyte growth factor receptor, sequence (P08581 whole entry): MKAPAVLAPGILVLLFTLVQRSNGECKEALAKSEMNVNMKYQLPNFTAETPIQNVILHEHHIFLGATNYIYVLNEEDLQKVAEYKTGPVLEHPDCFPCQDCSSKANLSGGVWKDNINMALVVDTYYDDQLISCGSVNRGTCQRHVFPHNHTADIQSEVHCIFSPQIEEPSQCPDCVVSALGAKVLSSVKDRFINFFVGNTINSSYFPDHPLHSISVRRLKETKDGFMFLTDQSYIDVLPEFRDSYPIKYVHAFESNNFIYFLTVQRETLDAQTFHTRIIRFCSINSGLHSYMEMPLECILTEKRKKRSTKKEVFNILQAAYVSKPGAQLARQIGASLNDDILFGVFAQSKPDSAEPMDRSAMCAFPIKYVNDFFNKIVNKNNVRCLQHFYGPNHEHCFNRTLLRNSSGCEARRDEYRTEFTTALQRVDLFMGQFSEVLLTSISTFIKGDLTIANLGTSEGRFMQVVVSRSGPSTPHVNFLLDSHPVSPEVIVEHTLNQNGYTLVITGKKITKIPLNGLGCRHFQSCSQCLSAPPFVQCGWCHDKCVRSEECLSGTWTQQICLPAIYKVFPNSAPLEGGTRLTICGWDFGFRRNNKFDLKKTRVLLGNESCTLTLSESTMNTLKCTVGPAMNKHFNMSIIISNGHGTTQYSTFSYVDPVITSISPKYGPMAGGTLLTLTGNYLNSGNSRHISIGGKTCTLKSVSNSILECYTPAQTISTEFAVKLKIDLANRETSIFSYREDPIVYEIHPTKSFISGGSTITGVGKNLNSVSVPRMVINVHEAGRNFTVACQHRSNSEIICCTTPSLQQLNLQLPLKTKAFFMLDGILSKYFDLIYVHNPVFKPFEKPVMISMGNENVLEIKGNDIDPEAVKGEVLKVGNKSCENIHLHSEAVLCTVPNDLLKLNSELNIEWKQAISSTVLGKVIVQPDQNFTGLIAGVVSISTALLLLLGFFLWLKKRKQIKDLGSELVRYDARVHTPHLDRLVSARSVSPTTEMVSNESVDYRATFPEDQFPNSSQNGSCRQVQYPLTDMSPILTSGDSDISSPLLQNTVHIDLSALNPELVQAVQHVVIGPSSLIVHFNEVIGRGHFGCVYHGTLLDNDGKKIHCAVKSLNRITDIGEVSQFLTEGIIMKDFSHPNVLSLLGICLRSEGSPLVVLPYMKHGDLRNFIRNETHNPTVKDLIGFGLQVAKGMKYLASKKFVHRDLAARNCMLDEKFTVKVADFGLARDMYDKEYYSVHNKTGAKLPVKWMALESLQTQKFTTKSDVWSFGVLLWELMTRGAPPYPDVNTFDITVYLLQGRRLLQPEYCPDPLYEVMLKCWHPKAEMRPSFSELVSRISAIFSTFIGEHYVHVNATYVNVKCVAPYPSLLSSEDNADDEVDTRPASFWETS
# Tyrosine-protein kinase Lck, sequence (P06239 whole entry): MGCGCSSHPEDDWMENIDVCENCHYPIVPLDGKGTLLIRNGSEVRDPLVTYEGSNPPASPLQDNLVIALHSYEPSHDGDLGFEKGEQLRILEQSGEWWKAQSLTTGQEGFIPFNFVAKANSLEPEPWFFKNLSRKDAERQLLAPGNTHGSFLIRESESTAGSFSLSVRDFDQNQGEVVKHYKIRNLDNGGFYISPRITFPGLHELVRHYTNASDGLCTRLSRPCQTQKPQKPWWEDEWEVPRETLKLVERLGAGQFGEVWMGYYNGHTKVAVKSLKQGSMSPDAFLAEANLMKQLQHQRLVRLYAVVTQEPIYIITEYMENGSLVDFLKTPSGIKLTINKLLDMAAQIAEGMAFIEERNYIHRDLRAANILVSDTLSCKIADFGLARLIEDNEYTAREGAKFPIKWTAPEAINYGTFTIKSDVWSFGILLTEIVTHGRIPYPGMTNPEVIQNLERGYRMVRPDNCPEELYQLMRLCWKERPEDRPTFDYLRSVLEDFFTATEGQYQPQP
SMILES,IC50 [1],IC50 [2],IC50 (HUVEC [3]),IC50 [4],IC50 (HUVEC [5]),IC50 (Angiopoietin-1 receptor),solubility [6],solubility [7],solubility [8],microsomal CLint [9],microsomal CLint [10],half-life [11],Vd [12],clearance [13],Cmax [14],AUC(0-inf) [15],Tmax [16],bioavailability [17]
COc1cc2nccc(Oc3ccc4c(c3)OCCN4C(=O)Nc3ccccc3Cl)c2cc1OC,2200 nM,19 nM,230 nM,290 nM,73 nM,2200 nM,–,–,–,–,–,–,–,–,–,–,–,–
COc1cc2nccc(Oc3ccc4c(C(=O)NC(C)C)cccc4c3)c2cc1OC,–,–,–,–,–,–,> 200 µg/mL,5.6 µg/mL,< 1 µg/mL,–,–,–,–,–,–,–,–,–
COc1cc2nccc(Oc3ccc4c(c3)OCCN4C(N)=O)c2cc1OC,> 4000 nM,58 nM,1100 nM,> 4000 nM,280 nM,> 4000 nM,–,–,–,–,–,–,–,–,–,–,–,–
COc1cc2nccc(Oc3ccc4c(C(=O)Nc5ccc(C)cc5)cccc4c3)c2cc1OC,–,–,–,–,–,–,> 200 µg/mL,9.4 µg/mL,< 1 µg/mL,–,–,–,–,–,–,–,–,–
COc1cc2nccc(Oc3ccc4c(c3)OCCN4C(=O)Nc3ccccc3C)c2cc1OC,27 nM,1 nM,910 nM,410 nM,45 nM,1600 nM,–,–,–,–,–,–,–,–,–,–,–,–
CCNC(=O)N1CCOc2cc(Oc3ccnc4cc(OC)c(OC)cc34)ccc21,1500 nM,1 nM,780 nM,1400 nM,23 nM,> 4000 nM,–,–,–,–,–,–,–,–,–,–,–,–
COc1cc2nccc(Oc3ccc4c(c3)OCCN4C(=O)Nc3cccc(C)c3)c2cc1OC,–,–,190 nM,350 nM,0.6 nM,–,–,–,–,–,–,–,–,–,–,–,–,–
COc1cc2nccc(Oc3ccc4c(C(=O)Nc5ccc(Cl)cc5)cccc4c3)c2cc1OC,–,–,–,–,8 nM,–,–,1.4 µg/mL,< 1 µg/mL,–,–,–,–,–,–,–,–,–
COc1cc2nccc(Oc3ccc4c(C(=O)Nc5cccc(Cl)c5)cccc4c3)c2cc1OC,–,–,–,–,–,–,9.5 µg/mL,36 µg/mL,< 1 µg/mL,–,–,–,–,–,–,–,–,–
COc1cc2nccc(Oc3ccc4c(c3)OCCN4C(=O)Nc3ccccc3)c2cc1OC,188 nM,1 nM,340 nM,650 nM,0.6 nM,386 nM,–,–,–,62 µL/min/mg,122 µL/min/mg,1.2 h,2.1 L/kg,30 mL/min/kg,–,–,–,–
COc1cc2nccc(Oc3ccc4c(c3)OCCN4C(=O)Nc3ccc(Cl)cc3)c2cc1C(N)=O,21 nM,0.6 nM,290 nM,160 nM,1 nM,290 nM,–,–,–,48 µL/min/mg,25 µL/min/mg,2.6 h,0.5 L/kg,3.17 mL/min/kg,820 ng/mL,4500 ng·h/mL,2.3 h,46%
COc1cc2nccc(Oc3ccc4c(c3)OCCN4C(=O)NC(C)C)c2cc1OC,1000 nM,40 nM,1100 nM,1200 nM,52 nM,> 4000 nM,> 200 µg/mL,14 µg/mL,3 µg/mL,–,–,–,–,–,–,–,–,–
COc1cc2nccc(Oc3ccc4c(c3)OCCN4C(=O)N[C@@H](C)c3ccccc3)c2cc1OC,18 nM,1 nM,300 nM,460 nM,3 nM,260 nM,–,–,–,543 µL/min/mg,188 µL/min/mg,2.3 h,1.4 L/kg,16.3 mL/min/kg,–,–,–,–
CNC(=O)N1CCOc2cc(Oc3ccnc4cc(OC)c(OC)cc34)ccc21,2400 nM,40 nM,370 nM,> 4000 nM,100 nM,> 4000 nM,> 200 µg/mL,130 µg/mL,46 µg/mL,–,–,–,–,–,–,–,–,–
CNC(=O)c1cc(Oc2ccc3c(c2)OCCN3C(=O)Nc2ccc(Cl)cc2)ccn1,> 4000 nM,95 nM,> 1000 nM,> 4000 nM,> 1000 nM,> 4000 nM,–,–,–,–,–,–,–,–,–,–,–,–
COc1cc2nccc(Oc3ccc4c(c3)OCCN4C(=O)NCc3ccc(C)cc3)c2cc1OC,150 nM,26 nM,1100 nM,500 nM,360 nM,1500 nM,–,–,–,–,–,–,–,–,–,–,–,–
CNC(=O)c1cccc2cc(Oc3ccnc4cc(OC)c(OC)cc34)ccc12,–,–,–,–,–,–,> 200 µg/mL,3 µg/mL,1.4 µg/mL,–,–,–,–,–,–,–,–,–
COc1cc2nccc(Oc3ccc4c(c3)OCCN4C(=O)Nc3cccc(Cl)c3)c2cc1OC,4 nM,1 nM,220 nM,230 nM,0.4 nM,9 nM,120 µg/mL,28 µg/mL,< 1 µg/mL,–,–,–,–,–,–,–,–,–
COc1cc2nccc(Oc3ccc4c(C(=O)Nc5ccc(F)cc5)cccc4c3)c2cc1OC,–,–,–,–,–,–,67 µg/mL,1.3 µg/mL,< 1 µg/mL,–,–,–,–,–,–,–,–,–
COc1cc2nccc(Oc3ccc4c(c3)OCCN4C(=O)N[C@H](C)c3ccccc3)c2cc1OC,78 nM,40 nM,1100 nM,210 nM,250 nM,> 4000 nM,–,–,–,–,–,–,–,–,–,–,–,–
CNC(=O)c1cc(Oc2ccc3c(c2)OCCN3C(=O)Nc2ccc(C)cc2)ccn1,> 4000 nM,62 nM,> 1000 nM,> 4000 nM,> 1000 nM,> 4000 nM,–,–,–,–,–,–,–,–,–,–,–,–
O=C(Nc1ccc(Cl)cc1)N1CCOc2cc(Oc3ncnc4[nH]ccc34)ccc21,> 4000 nM,77 nM,> 1000 nM,> 4000 nM,230 nM,> 4000 nM,–,–,–,–,–,–,–,–,–,–,–,–
COc1cc2nccc(Oc3ccc4c(c3)OCCN4C(=O)NCc3ccccc3)c2cc1OC,500 nM,53 nM,> 1100 nM,1600 nM,237 nM,> 4000 nM,–,–,–,–,–,–,–,–,–,–,–,–
Cc1ccc(NC(=O)N2CCOc3cc(Oc4ncnc5[nH]ccc45)ccc32)cc1,> 4000 nM,26 nM,> 1000 nM,> 4000 nM,230 nM,> 4000 nM,–,–,–,–,–,–,–,–,–,–,–,–
COc1cc2nccc(Oc3ccc4c(c3)OCCN4C(=O)Nc3ccc(C)cc3)c2cc1C(N)=O,19 nM,0.5 nM,300 nM,260 nM,1 nM,430 nM,–,–,–,62 µL/min/mg,96 µL/min/mg,1.6 h,1.4 L/kg,14.3 mL/min/kg,160 ng/mL,650 ng·h/mL,2.3 h,28%

# — ChEMBL document CHEMBL1144028, “Novel 2,3-dihydro-1,4-benzoxazines as potent and orally bioavailable inhibitors of tumor-driven angiogenesis” (J Med Chem, 2008)
